In PubChem BioAssay one finds GFP response vs DMSO, GFP response relative to DMSO and GFP response, % of DMSO data, which are given here for 14 compounds.

The nature of assay [1]: hit retest on RPL19A-GFP reporter strain – cell-based, S. cerevisiae, flow cytometry, cherry picks, mother/daughter gates, confirmation (AID 2270;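 active means GFP response below 50% of the DMSO control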). The settings on record: 3 h, at 10 µM, stronger effect = lower value, 100 = same GFP as DMSO wells. On the technique in general: A flow cytometer gives signals particle by particle.
Assay [2] can be described thus: yeast TOR pathway reporter LAP4-GFP change – cell-based, cherry picks, flow cytometry, mother/daughter gates, confirmation (AID 2271;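 active means GFP response above 150% of the DMSO control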;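 further: ratio of sample to DMSO plate mean so 100% equals DMSO level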). The settings on record: S. cerevisiae LAP4-GFP strain, 3 h, at 10 µM, stronger effect = higher value, 100 means same as DMSO control. A digest of the protocol: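 material = Alexa 633-stained baker's yeast GFP-fusion strain | amount = 0.2 OD600 cells | schedule = 30 °C, 3 h compound incubation, rotating | signal = GFP by flow cytometry | measure = per-gate (all, mother, daughter) GFP response vs DMSO | controls = positive rapamycin (400 ng/mL), negative DMSO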

Assay [3] is described as follows: TOR pathway reporter MEP2-GFP, retest of hits – S. cerevisiae, flow cytometry GFP, cherry picks, confirmation (AID 2272;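 active means GFP response above 150% of the DMSO control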;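 further: ratio of well signal to plate DMSO mean so 100% equals DMSO level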). The settings on record: S. cerevisiae MEP2-GFP strain, 3 h, at 10 µM, stronger effect = higher value.
Assay [4] in a line: yeast AGP1-GFP fluorescence change, single-dose – cell-based, flow cytometry, S. cerevisiae, cherry picks, confirmation (AID 2273).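 Further: median GFP channel fluorescence over the whole cell population gate.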 The settings on record: S. cerevisiae AGP1-GFP strain, 3 h, at 10 µM.
A short description of assay [5]: TOR pathway CIT2 reporter hit retest – S. cerevisiae, GFP fusion, cherry picks, mother/daughter gates, confirmation (AID 2274). The settings on record: S. cerevisiae CIT2-GFP strain, flow cytometry, 3 h, at 10 µM, stronger effect = higher value.
[6] abbreviates: measured here: daughter cell gate.
Where [7] appears, read: measured here: mother cell gate.
[8] abbreviates: measured here: daughter cell gate response.
The mark [9] stands for this setting: measured here: mother cell gate response.

The structures appear in SMILES notation. Activity calls are given as the source filed them.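 How the source made its calls, unless noted: active means GFP response above 150% of the DMSO level; inconclusive means fewer than 70 events counted for a yeast strain; inactive means the rest.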

Take `CCOC(=O)C(N)CSC1CC(=O)N(c2ccc(C(=O)OC)cc2)C1=O` (centres undefined): the GFP response vs DMSO was 98% (inactive) in assay [1], 98.4% in assay [1] (setting [6]), 98.7% in assay [1] (setting [7]) and 100% (inactive) in assay [3]. Further, the GFP response relative to DMSO in assay [2] was 102% (inactive); in assay [2] (setting [8]), 102%; in assay [2] (setting [9]), 101%. Moreover, the GFP response, % of DMSO in assay [4] is 98.1% (inactive); in assay [5], 98.3% (inactive); in assay [5] (setting [6]) it was 99.1%; in assay [5] (setting [7]) it was 97.3%.
With `COc1cc(SSc2cc(OC)cc([N+](=O)[O-])c2N)c(N)c([N+](=O)[O-])c1`, the GFP response vs DMSO is 89% (inactive) in assay [1], 78.4% in assay [1] (setting [6]), 80.4% in assay [1] (setting [7]) and 118% (inactive) in assay [3]. Besides, the GFP response relative to DMSO in assay [2] was 265% (active); in assay [2] (setting [8]) it was 153%; in assay [2] (setting [9]), 252%. Moreover, the GFP response, % of DMSO in assay [4] is 124% (inactive); in assay [5], 145% (inactive); in assay [5] (setting [6]), 112%; in assay [5] (setting [7]), 143%.
In the case of `O=C(O)CCc1ccc(-c2ccc(Cl)cc2)o1`, the GFP response vs DMSO in assay [1] is 99% (inactive); in assay [1] (setting [6]), 91.7%; in assay [1] (setting [7]), 97.2%; in assay [3], 99% (inactive). Besides, the GFP response relative to DMSO was 138% (inactive) in assay [2], 128% in assay [2] (setting [8]) and 140% in assay [2] (setting [9]). Moreover, the GFP response, % of DMSO is 85.4% (inactive) in assay [4], 94.4% (inactive) in assay [5], 88.4% in assay [5] (setting [6]) and 94.4% in assay [5] (setting [7]).
`Cc1cccc(Sc2ccc([N+](=O)[O-])cc2[N+](=O)[O-])n1`: the GFP response vs DMSO in assay [1] is 102% (inactive); in assay [1] (setting [6]) it was 100%; in assay [1] (setting [7]), 102%; in assay [3], 104% (inactive). In addition, the GFP response relative to DMSO in assay [2] is 97.4% (inactive); in assay [2] (setting [8]) it was 100%; in assay [2] (setting [9]) it was 98.3%. Moreover, the GFP response, % of DMSO in assay [4] is 101% (inactive); in assay [5], 100% (inactive); in assay [5] (setting [6]) it was 101%; in assay [5] (setting [7]), 99.8%.
Consider `CSc1nc(N2CCN(c3ccccc3Cl)CC2)c2ccccc2n1`, for which the GFP response vs DMSO is 96.2% (inactive) in assay [1], 96.7% in assay [1] (setting [6]), 95.2% in assay [1] (setting [7]) and 110% (inactive) in assay [3]. Also, the results for the GFP response relative to DMSO in assay [2], in assay [2] (setting [8]) and in assay [2] (setting [9]) were 98.9% (inactive), 101% and 98.4%, respectively. Also, the GFP response, % of DMSO was 102% (inactive) in assay [4], 97.2% (inactive) in assay [5], 97.6% in assay [5] (setting [6]) and 97.1% in assay [5] (setting [7]).
Take `O=C(/C=C/c1ccccn1)c1cc(Br)ccc1O`: the GFP response vs DMSO in assay [1] is 81.7% (inactive); in assay [1] (setting [6]), 93.3%; in assay [1] (setting [7]), 72.8%; in assay [3] it was 109% (inactive). Further, the values for the GFP response relative to DMSO in assay [2], in assay [2] (setting [8]) and in assay [2] (setting [9]) were 218% (active), 177% and 210%, respectively. Further, the GFP response, % of DMSO in assay [4] is 102% (inactive); in assay [5], 86.1% (inactive); in assay [5] (setting [6]), 94.8%; in assay [5] (setting [7]), 77.3%.
As for `Fc1ccc(/C=N/Nc2nc(-c3cccnc3)nc3ccccc23)cc1`, the GFP response vs DMSO in assay [1] was 94.5% (inactive); in assay [1] (setting [6]), 92.5%; in assay [1] (setting [7]), 95%; in assay [3], 102% (inactive). In addition, the GFP response relative to DMSO in assay [2] is 107% (inactive); in assay [2] (setting [8]), 105%; in assay [2] (setting [9]), 111%. Moreover, the GFP response, % of DMSO in assay [4] was 94.6% (inactive); in assay [5], 93.9% (inactive); in assay [5] (setting [6]), 96.5%; in assay [5] (setting [7]), 91.2%.
As for `Cc1cccc(NC(=O)CC2SC(=O)N(c3ccccc3)C2=O)c1` (centres undefined), the GFP response vs DMSO in assay [1] was 96.6% (inactive); in assay [1] (setting [6]) it was 99.4%; in assay [1] (setting [7]), 93%; in assay [3], 109% (inactive). Further, the GFP response relative to DMSO was 126% (inactive) in assay [2], 128% in assay [2] (setting [8]) and 126% in assay [2] (setting [9]). The GFP response, % of DMSO was 93.9% (inactive) in assay [4], 104% (inactive) in assay [5], 106% in assay [5] (setting [6]) and 97.3% in assay [5] (setting [7]).
With `O=C(Oc1c(Cl)cc(Cl)c2cccnc12)c1cccc([N+](=O)[O-])c1`, the GFP response vs DMSO in assay [1] was 106% (inactive); in assay [1] (setting [6]), 92.9%; in assay [1] (setting [7]), 108%; in assay [3] it was 133% (inactive). Besides, the figures for the GFP response relative to DMSO in assay [2], in assay [2] (setting [8]) and in assay [2] (setting [9]) were 244% (active), 183% and 236%, respectively. Further, the GFP response, % of DMSO in assay [4] is 101% (inactive); in assay [5], 134% (inactive); in assay [5] (setting [6]) it was 121%; in assay [5] (setting [7]) it was 131%.
Regarding `Cc1ccc(N2C(=O)C3C4C=CC(CNC(=S)N5CCN(c6ccccn6)CC5)(O4)C3C2=O)cc1` (centres undefined), the GFP response vs DMSO is 98.7% (inactive) in assay [1], 99.6% in assay [1] (setting [6]), 98.6% in assay [1] (setting [7]) and 106% (inactive) in assay [3]. In addition, the figures for the GFP response relative to DMSO in assay [2], in assay [2] (setting [8]) and in assay [2] (setting [9]) were 113% (inactive), 109% and 111%, respectively. The GFP response, % of DMSO in assay [4] was 105% (inactive); in assay [5], 99.3% (inactive); in assay [5] (setting [6]), 100%; in assay [5] (setting [7]), 96.8%.
In the case of `COc1ccccc1CN1C(=O)c2cccc3cccc(c23)C1=O`, the GFP response vs DMSO in assay [1] was 100% (inactive); in assay [1] (setting [6]) it was 100%; in assay [1] (setting [7]) it was 100%; in assay [3], 104% (inactive). Also, the GFP response relative to DMSO was 91.9% (inactive) in assay [2], 90.7% in assay [2] (setting [8]) and 91.6% in assay [2] (setting [9]). Besides, the GFP response, % of DMSO was 108% (inactive) in assay [4], 99.3% (inactive) in assay [5], 100% in assay [5] (setting [6]) and 98% in assay [5] (setting [7]).
Consider `CNC(=O)/C(C#N)=C/c1c(N2CC(C)OC(C)C2)nc2ccccn2c1=O` (centres undefined), for which the GFP response vs DMSO in assay [1] was 97.6% (inactive); in assay [1] (setting [6]), 88.7%; in assay [1] (setting [7]) it was 90.1%; in assay [3], 101% (inactive). Moreover, the figures for the GFP response relative to DMSO in assay [2], in assay [2] (setting [8]) and in assay [2] (setting [9]) were 94.4% (inactive), 92.6% and 92%, respectively. Moreover, the GFP response, % of DMSO in assay [4] was 110% (inactive); in assay [5], 98.8% (inactive); in assay [5] (setting [6]) it was 95.6%; in assay [5] (setting [7]) it was 85.8%.
In the case of `O=C1C2C3C=CC(CO)(O3)C2C(=O)N1c1ccc(-c2ccccc2)cc1` (centres undefined), the GFP response vs DMSO was 109% (inactive) in assay [1], 103% in assay [1] (setting [6]), 94.9% in assay [1] (setting [7]) and 103% (inactive) in assay [3]. Moreover, the GFP response relative to DMSO in assay [2] is 334% (active); in assay [2] (setting [8]), 156%; in assay [2] (setting [9]) it was 304%. Moreover, the GFP response, % of DMSO is 97.8% (inactive) in assay [4], 91.5% (inactive) in assay [5], 97.4% in assay [5] (setting [6]) and 82.1% in assay [5] (setting [7]).
`COc1ccccc1NC(=O)c1ccc([N+](=O)[O-])o1`: the GFP response vs DMSO in assay [1] was 102% (inactive); in assay [1] (setting [6]), 102%; in assay [1] (setting [7]) it was 101%; in assay [3], 102% (inactive). Moreover, the GFP response relative to DMSO in assay [2] was 120% (inactive); in assay [2] (setting [8]) it was 115%; in assay [2] (setting [9]), 122%. For the same compound, the GFP response, % of DMSO in assay [4] was 99.3% (inactive); in assay [5], 107% (inactive); in assay [5] (setting [6]), 108%; in assay [5] (setting [7]), 106%.
